Active and inactive are the calls of the source. The rule behind the calls is not given here.
Key:
[1] = system: LNCaP; assay: Antiproliferative activity against human LNCAP cells after 7 days by MTT assay; type: functional, cell-based; conditions: 168 h
Summary of the method: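 LNCaP cell growth measured by MTT assay. GI50, the concentration giving 50% growth inhibition, was obtained by nonlinear regression of dose–response curves pooled from at least three independent experiments; SEM < 10%.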

[2] = system: CWR22R; assay: Antiproliferative activity against human CWR22Rv1 cells after 7 days by MTT assay; type: functional, cell-based; conditions: 22Rv1, 168 h
Summary of the method: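 MTT proliferation assay in CWR22Rv1 human prostate cancer cells. GI50, the concentration causing 50% growth inhibition, was read from dose–response curves.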

[3] = target: T1, Androgen receptor (Homo sapiens, UniProt P10275); assay: Inhibition of DHT-induced androgen receptor transactivation in human LNCaP cells after 24 hrs by luciferase reporter gene assay relative to control; type: cell-based
T1 sequence (P10275 whole entry): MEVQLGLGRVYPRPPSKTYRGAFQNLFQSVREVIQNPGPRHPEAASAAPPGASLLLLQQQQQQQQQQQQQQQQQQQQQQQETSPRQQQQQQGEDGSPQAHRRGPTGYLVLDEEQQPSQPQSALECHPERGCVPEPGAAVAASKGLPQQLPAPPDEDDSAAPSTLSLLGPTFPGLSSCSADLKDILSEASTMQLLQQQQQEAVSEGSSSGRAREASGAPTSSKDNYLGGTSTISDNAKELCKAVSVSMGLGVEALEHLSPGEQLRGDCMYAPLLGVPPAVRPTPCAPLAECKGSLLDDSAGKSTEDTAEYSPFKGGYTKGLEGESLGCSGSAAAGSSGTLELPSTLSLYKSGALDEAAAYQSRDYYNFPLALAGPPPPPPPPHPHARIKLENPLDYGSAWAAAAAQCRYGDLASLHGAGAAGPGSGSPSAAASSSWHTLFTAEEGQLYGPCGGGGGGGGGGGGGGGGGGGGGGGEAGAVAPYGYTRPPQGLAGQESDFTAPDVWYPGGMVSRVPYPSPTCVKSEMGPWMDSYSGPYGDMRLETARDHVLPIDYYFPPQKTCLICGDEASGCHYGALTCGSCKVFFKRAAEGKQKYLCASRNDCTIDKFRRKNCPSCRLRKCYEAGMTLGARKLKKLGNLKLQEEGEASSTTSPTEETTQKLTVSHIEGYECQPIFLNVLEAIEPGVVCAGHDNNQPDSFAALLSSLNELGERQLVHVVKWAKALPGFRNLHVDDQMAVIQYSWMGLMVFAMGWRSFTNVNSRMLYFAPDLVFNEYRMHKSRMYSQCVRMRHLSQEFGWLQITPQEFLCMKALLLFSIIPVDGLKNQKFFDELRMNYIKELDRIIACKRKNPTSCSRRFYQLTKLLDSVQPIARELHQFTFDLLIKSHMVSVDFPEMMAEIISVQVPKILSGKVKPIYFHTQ

[4] = target: T2, Androgen receptor (Homo sapiens) (UniProt P10275); assay: Inhibition of DHT-induced androgen receptor transactivation in human LNCaP cells at 10 uM after 24 hrs by luciferase reporter gene assay relative to control; type: cell-based
T2 sequence (whole entry): T1 sequence (P10275 whole entry)
Summary of the method: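 LNCaP cells dual-transfected with the probasin luciferase reporter AAR2-luc plus the Renilla vector pRL-null. Cells treated with compound at 10 μM for 24 h with 10 nM DHT. Luminescence read and normalized to Renilla activity. Result expressed as fold induction over unstimulated baseline. Replicates from three independent experiments.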

[5] = target: T3, Steroid 17-alpha-hydroxylase/17,20 lyase (Homo sapiens, UniProt P05093); assay: Inhibition of CYP17 (unknown origin)
T3 sequence (P05093 whole entry): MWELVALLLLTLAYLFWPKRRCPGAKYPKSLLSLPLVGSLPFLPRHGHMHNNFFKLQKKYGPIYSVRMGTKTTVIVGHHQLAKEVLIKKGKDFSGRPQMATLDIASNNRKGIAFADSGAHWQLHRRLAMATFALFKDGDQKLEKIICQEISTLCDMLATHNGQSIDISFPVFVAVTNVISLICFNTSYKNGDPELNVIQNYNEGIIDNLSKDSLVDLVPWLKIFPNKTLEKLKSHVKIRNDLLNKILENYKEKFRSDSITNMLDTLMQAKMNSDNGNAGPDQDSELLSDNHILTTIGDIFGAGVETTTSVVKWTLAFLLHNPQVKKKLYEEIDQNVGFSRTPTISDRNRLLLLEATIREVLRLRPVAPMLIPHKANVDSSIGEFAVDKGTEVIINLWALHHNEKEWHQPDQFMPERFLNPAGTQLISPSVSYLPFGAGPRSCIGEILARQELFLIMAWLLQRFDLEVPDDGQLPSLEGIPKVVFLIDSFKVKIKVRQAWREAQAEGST
Summary of the method: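 CYP17 enzyme activity measured in duplicate over a range of inhibitor concentrations. IC50 read from the dose–response curve as the concentration giving 50% inhibition.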

[6] = system: CWR22R; assay: Antitumor activity against human CWR22Rv1 cells xenografted in SCID mouse assessed as tumor growth inhibition at 0.15 mmol/kg, ip bid administered for 5 days per week relative to control; type: functional; conditions: 22Rv1, ip, 120 h, read-out: TGI
[7] = target: T2, Androgen receptor (Homo sapiens); assay: Induction of AR-V7 degradation in human CWR22Rv1 cells at 15 uM after 24 hrs by Western blot analysis; type: cell-based
Summary of the method: (§1)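 CWR22Rv1 prostate cancer cells exposed to compound at 15 μM for 24 h. Protein lysates analysed by Western blot for f-AR and AR-V7 expression.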

[8] = target: T2, Androgen receptor (Homo sapiens); assay: Induction of full length androgen receptor degradation in human CWR22Rv1 cells at 15 uM after 24 hrs by Western blot analysis; type: cell-based; summary of the method: as §1
[9] = target: T2, Androgen receptor (Homo sapiens); assay: Induction of AR-V7 degradation in human CWR22Rv1 cells upto 7.5 uM after 72 hrs by Western blot analysis; type: cell-based
Summary of the method: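 CWR22Rv1 cells treated across 0 → 7.5 μM for 72 h. Lysates analysed by Western blot for f-AR and AR-V7. EC50 taken from dose–response curves.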

| SMILES | IC50 [1] [µM] | IC50 [2] [µM] | EC50 [3] [µM] | inhibition [4] | IC50 [5] [µM] | inhibition in vivo at 150 µmol/kg [6] [%] | Activity [7] | Activity [8] | Activity [9] |
| --- | --- | --- | --- | --- | --- | --- | --- | --- | --- |
| C[C@]12CC[C@H]3[C@@H](C[C@@H](n4ccnc4)C45CC4CC[C@]35C)[C@@H]1CC=C2n1cnc2ccccc21 (some centres not stated) | 6.61 | 12.3 | 0.47 | Active |  |  |  |  |  |
| C[C@]12CC[C@@H](n3ccnc3)CC1=CC[C@@H]1[C@@H]2CC[C@]2(C)C(n3cnc4ccccc43)=CC[C@@H]12 | 8.91 | 9.88 |  | Active |  |  |  |  |  |
| C[C@]12CCC=CC1=CC[C@@H]1[C@@H]2CC[C@]2(C)C(n3cnc4ccccc43)=CC[C@@H]12 |  |  |  | Active |  |  |  |  |  |
| C[C@]12CC[C@H](OCc3cccnc3)CC1=CC[C@@H]1[C@@H]2CC[C@]2(C)C(n3cnc4ccccc43)=CC[C@@H]12 | 4.26 | 0.81 |  | Active |  |  |  |  |  |
| CNC(=O)c1ccc(N2C(=S)N(c3ccc(C#N)c(C(F)(F)F)c3)C(=O)C2(C)C)cc1F [ENZALUTAMIDE] | 4.85 |  |  |  |  |  |  |  |  |
| C[C@]12CC[C@H](O)CC1=CC[C@@H]1[C@@H]2CC[C@]2(C)C(n3cnc4ccccc43)=CC[C@@H]12 [GALETERONE] | 3.93 | 8.91 |  |  | 0.14 | 60 |  |  |  |
| C[C@]12CC[C@H](OC(=S)n3ccnc3)CC1=CC[C@@H]1[C@@H]2CC[C@]2(C)C(n3cnc4ccccc43)=CC[C@@H]12 | 9.57 | 7.52 | < 0.1 | Active |  |  |  |  |  |
| C[C@]12CC[C@@H]3c4ccc(O)cc4CC[C@H]3[C@@H]1CC=C2n1cnc2ccccc21 | 3.89 | 0.5 |  | Active | 25.9 |  |  |  |  |
| COC(=O)c1ccc2c(c1)CC[C@@H]1[C@@H]2CC[C@]2(C)C(n3cnc4ccccc43)=CC[C@@H]12 | 6.91 | 8.74 |  | Active | > 15 |  |  |  |  |
| C[C@]12CC[C@H](OCc3ccccc3)CC1=CC[C@@H]1[C@@H]2CC[C@]2(C)C(n3cnc4ccccc43)=CC[C@@H]12 | 5.12 | 1.2 |  | Active |  |  |  |  |  |
| C[C@]12CC[C@@H]3c4ccc(C(=O)O)cc4CC[C@H]3[C@@H]1CC=C2n1cnc2ccccc21 |  |  |  | Active |  |  | Active |  |  |
| C[C@]12CC[C@H](n3ccnc3)CC1=CC[C@@H]1[C@@H]2CC[C@]2(C)C(n3cnc4ccccc43)=CC[C@@H]12 | 1.64 | 2.54 | 0.19 | Active | 0.48 |  | Active | Active | Active |
| C[C@]12CC[C@H](OC(=O)n3ccnc3)CC1=CC[C@@H]1[C@@H]2CC[C@]2(C)C(n3cnc4ccccc43)=CC[C@@H]12 |  |  |  |  |  | 70 | Active |  | Active |
| C[C@]12CC[C@H](O)CC1=CC[C@@H]1[C@@H]2CC[C@]2(C)C(c3cccnc3)=CC[C@@H]12 [ABIRATERONE] |  |  |  |  | 0.048 |  |  |  |  |
| C[C@]12CC[C@H](OCc3ccncc3)CC1=CC[C@@H]1[C@@H]2CC[C@]2(C)C(n3cnc4ccccc43)=CC[C@@H]12 | 2.45 | 3.24 | 1.65 | Active | > 15 |  | Active | Active | Active |
| CO[C@H]1CC[C@@]2(C)C(=CC[C@@H]3[C@@H]2CC[C@]2(C)C(n4cnc5ccccc54)=CC[C@@H]32)C1 | 8.71 | 7.5 |  | Active | 39 |  |  |  |  |
